CHOP inhibitor = inhibitors of CHOP promoter induction, primary screen, cell-based, unfolded protein response, luciferase reporter | inhibition, % at 10 µM | hit rate 3.8% among 220,000 | AID 2732, 2010 | CHO-K1 CHOP-promoter luciferase, tunicamycin-induced, 15-18 h;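 active means compounds that reduced the stress-induced luciferase reporter signal by more than about 70% of percent inhibition, limit read from the data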;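 further: 0% = tunicamycin plus vehicle and 100% = wells without tunicamycin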
UPR CHOP act = activators of apoptotic CHOP UPR arm, primary screen, cell-based, CHO-CHOP luciferase reporter, luminescence, uHTS; UPR activation; percent of tunicamycin response over DMSO baseline; activation, % at 10 µM; hit rate 0.34% among 330,000;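 active means at 10 µM dose, activation of 40% or more, normalized to positive control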;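 further: 100% = tunicamycin at 10 µg/mL and 0% = DMSO alone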
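System: CHO-CHOP luciferase reporter cell line | Buffer or medium: F12 medium containing 10% fetal bovine serum | Doses: One dose, 10 µM in 0.5% DMSO | Times: 6 h compound exposure at 37 °C after overnight seeding | Signal: Luciferase luminescence | Read-out: % activation vs tunicamycin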
UPR XBP1 act = activators of adaptive XBP1 UPR arm, primary screen, cell-based, CHO-XBP1 luciferase reporter, luminescence, uHTS; hit rate 0.33% among 330,000; IRE1-XBP1 UPR activation; percent of tunicamycin response, DMSO as zero; activation, % at 20 µM; AID 463104, 2010;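 active means versus positive control, 20 µM dose yields 30% or more activation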;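 further: 100% = tunicamycin at 10 µg/mL and 0% = DMSO only wells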
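Material: CHO-XBP1 cells stably carrying IRE1-XBP1-driven luciferase reporter / Amount: 1000 cells per well / Compound: 20 µM, 1% DMSO / Times: 6 h treatment, 37 °C / Detection: luciferase luminescence / Measure: % activation of reporter signal versus tunicamycin and DMSO controls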
GAA850 FXN act = FXN promoter activators, primary screen, cell-based, luciferase luminescence, HEK293 lucGAA850. AID 540364, 2011. activation, % at 6 µM. HEK293 lucGAA850 FXN promoter luciferase reporter, 24 h; percent of 10 µM SAHA response. hit rate 0.56% among 360,000;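 active means activation above the average of all compounds screened plus 3 SD, cutoff fixed separately per campaign, cut at about 7.5% in these data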;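 further: 0% = DMSO wells and 100% = 10 µM SAHA wells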
UPR CHOP confirm = activators of apoptotic CHOP UPR arm, confirmation, cell-based, CHO-CHOP luciferase reporter, single concentration; shares compounds with UPR CHOP act; CHO-CHOP cells, CHOP-luciferase reporter luminescence; percent of tunicamycin response, DMSO as zero; activation, % at 10 µM; hit rate 64% among 1,000; AID 463112, 2010; in the data active means activation above about 33%;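 further: 0% = DMSO wells and 100% = tunicamycin 10 µg/mL wells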
XBP1 UPR conf = IRE1-XBP1 UPR arm activators, confirmation, cell-based, CHO-XBP1 luciferase reporter, luminescence, single concentration; activation, % at 20 µM; hit rate 63% among 1,000; shares compounds with UPR XBP1 act;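 active means reporter signal at least 30% of the positive control's activation in two or more of four replicate wells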;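 further: plate controls were DMSO negative control for no effect and tunicamycin 10 µg/mL positive control for full effect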
* hit, by the source's call; . = no result given. Shown is part of a subset that was picked to be rich in hits.

SMILES | CHOP inhibitor | UPR CHOP act | UPR XBP1 act | GAA850 FXN act | UPR CHOP confirm | XBP1 UPR conf
CCc1nc2c(OCCC3CCCCC3)cccn2c1N(C)C(=O)c1cccs1 | . | . | . | -0.8 | . | .
Cc1nc2ccccc2n1-c1nc(-c2ccco2)cc(C(F)(F)F)n1 | . | 174.1* | 57.0* | -0.7 | 132.5* | 43.4*
CN1CCN(c2ccc(-c3cc(NC=O)c4ncc(-c5ccccc5)n4c3)cc2)CC1 | . | . | . | 2.7 | . | .
C[C@H](NC(=O)C1CCN(S(=O)(=O)c2ccccc2)CC1)C(=O)NCc1ccncc1 | . | . | . | 2.4 | . | .
CCCCN=C1SC(C(=O)Nc2sc3c(c2C(=O)OC)CCC3)C(N)=C1C(=O)N1CCOCC1 (configuration not stated) | . | 108.6* | 166.4* | 2.9 | 2.2 | 15.8
CS(=O)(=O)N1CCCCC1c1cc(C(=O)Nc2cccc3c2CCCC3)no1 (configuration not stated) | . | . | . | 1.5 | . | .
O=C(Nc1nc(-c2ccc3ccccc3c2)cs1)c1ccc(N2C(=O)CCC2=O)cc1 | 42.0 | 76.5* | 44.6* | -2.6 | 56.1* | 47.0*
O=C(Nc1ccc(NC(=O)c2sc3ccccc3c2Cl)cc1Cl)c1ccco1 | -19.9 | 62.6* | 342.1* | 1.7 | 34.0* | 141.6*
CCCCN(C=O)c1c(CC)nc2c(OCc3ccc(S(C)(=O)=O)cc3)cccn12 | . | . | . | 0.5 | . | .
CCN(CC)C(=O)C1=C(C)N(Cc2ccc(C(C)(C)C)cc2)C(=O)C(CC(=O)NCc2cccs2)C1 (configuration not stated) | . | . | . | -0.2 | . | .
COc1ccc(N2CCN(Cc3cc(=O)oc4cc(-c5ccccc5)c(O)cc34)CC2)cc1 | 22.6 | 115.8* | 106.8* | 0.3 | 82.8* | 77.8*
C/C(CCC12CC3CC(CC(C3)C1)C2)=N\NC(N)=S | 41.0 | 219.9* | 82.7* | -4.2 | 96.3* | 62.7*
O=C(NCC1CC1)c1ccc2sc([C@@H]3O[C@H](CO)[C@H](O)[C@H](O)[C@H]3O)nc2c1 | . | . | . | 1.6 | . | .
O=C(C[C@H]1C[C@H](C(=O)N2CCCCC2)[C@@]2(CCc3ccccc3)c3[nH]c4ccc(Cl)cc4c3CCN2C1=O)NCCC1=CCCCC1 | . | 55.5* | 144.4* | 1.1 | 84.2* | 146.2*
O=C(C[C@H]1C[C@H](C(=O)N2CCCCC2)[C@@]2(CCc3ccccc3)c3[nH]c4cc(-c5ccco5)ccc4c3CCN2C1=O)NCCC1=CCCCC1 | . | 2.9 | -0.2 | 0.0 | . | .
CCOC(=O)C(=CNc1nc(-c2ccccc2)c(C(=O)Nc2ccc(-c3ccccc3)cc2)s1)C(=O)OCC | . | 73.0* | 209.2* | -1.2 | 43.4* | 133.1*
O=C(Nc1cccc(-c2nc3cccnc3s2)c1)C1c2ccccc2Oc2ccccc21 | 69.2 | 280.8* | 439.9* | 0.5 | 74.9* | 466.5*
CC(C)(C)C(=O)NC(=S)NNC(=O)c1ccc(-c2ccccc2)cc1 | 92.4* | 69.2* | 72.0* | -0.4 | 84.3* | 49.7*
O=C(/C=C/c1ccco1)NC(=S)Nc1ccc(O)c(-c2nc3ccccc3s2)c1 | 25.8 | 105.8* | 153.0* | 3.3 | 86.0* | 286.8*
COc1cc2c(cc1OC)-c1nnnn1C(C)(C)C2 | 29.1 | -2.0 | 0.4 | 1.1 | . | .
Cc1oc2ccc(O)cc2c1C(=O)c1ccc(Br)cc1 | . | 0.3 | 2.2 | 0.9 | . | .
Cc1ccc(N2CCN(c3ccc(NCc4nc5ccccc5n4C)cc3)CC2)cc1 | 60.1 | 45.1* | 66.1* | 3.4 | 37.0* | 88.9*
OCCNc1nc(Nc2ccc(Br)cc2)nc2ccccc12 | 4.8 | 76.1* | 40.8* | . | 60.4* | 46.1*
CC1(C(=O)Nc2cccc3c2CCCC3)CCN1C(=O)c1cccc(F)c1 (configuration not stated) | . | . | . | 1.1 | . | .
CC(=O)Nc1cccc(-c2cccc3nccn23)c1 | . | . | . | 2.5 | . | .
SMILES | CHOP inhibitor | UPR CHOP act | UPR XBP1 act | GAA850 FXN act | UPR CHOP confirm | XBP1 UPR conf
Cc1ccc(NC(=O)/C(C#N)=C/c2cn(CC(=O)NCc3ccco3)c3ccccc23)cc1C | -47.4 | 124.5* | 235.4* | 0.7 | -0.4 | -0.8
CCc1cc2c(=O)c(-c3cnn(-c4ccccc4)c3)c(C)oc2cc1OCC(=O)Nc1cccc(C)c1 | 94.3* | 147.9* | 75.0* | 1.4 | 78.1* | 121.1*
Cc1ccc(Cc2cnc(NC(=O)/C(C#N)=C/c3ccc(-c4ccc([N+](=O)[O-])cc4)o3)s2)cc1 | -8.1 | 123.1* | 136.1* | -0.8 | 78.3* | 166.5*
Cc1ncc(N=Nc2ccccc2)c(-c2ccccc2)n1 | 47.2 | -1.5 | -1.9 | -0.4 | . | .
Cc1cc(C)n(CC(=O)NCc2cc(-c3nn(C)c(=O)c4ccccc34)ccc2C)n1 | 13.4 | -1.5 | -2.3 | 0.1 | . | .
C[C@H]1CN([C@@H](C)CO)S(=O)(=O)c2ccc(C#Cc3ccccn3)cc2O[C@@H]1CN(C)C(=O)C1CC1 | . | . | . | -1.0 | . | .
CCC(=O)N(Cc1ccco1)c1nc(-c2ccc(OC)cc2)cs1 | 0.2 | 2.2 | 7.4 | 2.6 | . | .
CCOC(=O)c1cc(NC(=O)c2ccc(Cl)cc2)c(=O)n2c1oc1ccc(Cl)cc12 | 16.4 | 69.8* | 39.5* | 3.9 | 7.5 | 45.4*
O=C(CSc1nc2ccc(Nc3nc(N4CCOCC4)nc(N4CCOCC4)n3)cc2s1)Nc1ccccc1F | . | 106.5* | 277.4* | 0.4 | 110.6* | 301.8*
O=C(Nc1ccc(-c2nc3cc(NC(=O)c4cccs4)ccc3o2)cc1)c1cccs1 | -53.9 | 195.2* | 147.6* | -0.8 | 201.6* | 324.2*
CCc1nc2ccc(C(=O)NCCOc3ccc(OC)cc3)cn2c1N(CC)Cc1cccc(Br)c1 | . | . | . | -2.7 | . | .
CC(C)(C)NC(=O)NC(=O)COC(=O)c1ccc2c(c1)S(=O)(=O)N=C1CCCCCN12 | -0.9 | -1.5 | 0.1 | -0.2 | . | .
CCCC(=O)N1CCCC1(C)C(=O)Nc1ccc(-n2cncn2)cc1 (configuration not stated) | . | . | . | -0.9 | . | .
CCC(C)[C@H](N)C(=O)N[C@H]1CCC2C3CC=C4C[C@@H](O)CC[C@]4(C)C3CC[C@@]21C (some centres not stated) | . | . | . | -1.2 | . | .
N#C/C(=C\c1ccc(OCc2ccccc2)cc1)C(=O)Nc1nc2c(s1)CCN(Cc1ccccc1)C2 | 68.7 | 91.5* | 42.1* | 2.4 | 145.1* | 132.2*
O=C(/C(=N/N=C/c1ccc(O)c(O)c1)c1ccccc1)c1ccccc1 | 62.4 | 85.9* | 41.1* | 3.9 | 63.4* | 30.4*
O=C(NCc1ccccc1Cl)c1cccc2c1C(=O)c1ccc(-c3ccc(OC(F)(F)F)cc3)cc1S2(=O)=O | . | 127.9* | 164.0* | 0.4 | 84.8* | 114.8*

Bioassay records: PubChem, several laboratories
